This passage reports AUC, Drug metabolism and Kp results from ChEMBL document CHEMBL4622977, “A CNS-Targeting Prodrug Strategy for Nuclear Receptor Modulators” (J Med Chem, 2020).

A word on the Kp: it is the ratio of the level in a tissue or fluid to that in plasma or blood.

The nature of data set [1]: AUC (0.5 to 6 hrs) in C57BL/6 mouse brain assessed as bezafibrate level at 9.14 umol/kg, ip by LC-MS/MS analysis. Conditions: in vivo. The class given is ADME, organism-based. More on the design: time 0.5-6 hr, dose 9.14 umol/kg, route intraperitoneal. A digest of the protocol: (§1)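 Male wild-type C57BL/6 mice (8−10 weeks, n=3 per time point) received parent drug or equimolar prodrug at […] i.p. in DMSO. Brain and serum were collected at 0.5, 2 and 6 h. Parent acid was quantified by LC-MS/MS against vehicle-tissue standard curves with d₆-sobetirome internal standard. AUC0.5–6 h was computed from the time course; mean ± SEM.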

Data set [2] can be described thus: AUC (0.5 to 6 hrs) in C57BL/6 mouse serum assessed as bezafibrate level at 9.14 umol/kg, ip by LC-MS/MS analysis. The data set is classed as ADME, organism-based. Also noted: dose 9.14 umol/kg, time upper 6 hr, time lower 0.5 hr, route intraperitoneal. Conditions: in vivo. In a few lines:
as §1

Data set [3] is described as follows: Prodrug conversion in C57BL/6 mouse brain assessed as bezafibrate level at 9.14 umol/kg, ip measured after 1 hr in presence of FAAH inhibitor PF-3845 by LC-MS/MS analysis. The data set is classed as ADME, organism-based. To be noted: in vivo. A digest of the protocol: (§2)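 Male C57BL/6 mice (n=3) received PF-3845 at 1 mg/kg i.p., then prodrug at […] i.p. 1 h later; comparators received prodrug alone. Vehicle was DMSO. Whole brain was taken 1 h after prodrug and homogenized in water with d₆-sobetirome internal standard. It was extracted with EtOAc/MeCN and parent acid was measured by LC-MS/MS; mean ± SEM, 2-tailed unpaired t test.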

A short description of data set [4]: Prodrug conversion in C57BL/6 mouse brain assessed as 4-chlorobenzoate formation at 9.14 umol/kg, ip measured up to 6 hrs by LC-MS/MS analysis. The data set is classed as ADME, organism-based. To be noted: in vivo, BLD = below limit of detection. In a few lines:
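Male C57BL/6 mice (n=3) received prodrug at […] i.p. in DMSO. Brain was collected at 0.5, 2 and 6 h. The 4-chlorobenzoate cleavage product was sought by LC-MS/MS against a vehicle-brain standard curve with d₆-sobetirome internal standard; the limit was LoQ.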

Data set [5] is described as follows: Brain to serum concentration ratio, Kp of the compound in C57BL/6 mouse assessed as bezafibrate level at 9.14 umol/kg, ip by LC-MS/MS analysis. The class given is ADME, organism-based. In a few lines:
(§3)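 Brain-to-serum ratio Kp was calculated from brain and serum parent-drug AUC0.5–6 h (ng/g*h). These AUCs came from male C57BL/6 mice (n=3 per time point) given parent drug or equimolar prodrug at […] i.p. in DMSO, sampled at 0.5, 2 and 6 h. Parent acid was quantified by LC-MS/MS with d₆-sobetirome internal standard.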

In data set [6] the target is T1, Fatty-acid amide hydrolase 2 (Homo sapiens, UniProt Q6GMR7).
T1 sequence (Q6GMR7 whole entry): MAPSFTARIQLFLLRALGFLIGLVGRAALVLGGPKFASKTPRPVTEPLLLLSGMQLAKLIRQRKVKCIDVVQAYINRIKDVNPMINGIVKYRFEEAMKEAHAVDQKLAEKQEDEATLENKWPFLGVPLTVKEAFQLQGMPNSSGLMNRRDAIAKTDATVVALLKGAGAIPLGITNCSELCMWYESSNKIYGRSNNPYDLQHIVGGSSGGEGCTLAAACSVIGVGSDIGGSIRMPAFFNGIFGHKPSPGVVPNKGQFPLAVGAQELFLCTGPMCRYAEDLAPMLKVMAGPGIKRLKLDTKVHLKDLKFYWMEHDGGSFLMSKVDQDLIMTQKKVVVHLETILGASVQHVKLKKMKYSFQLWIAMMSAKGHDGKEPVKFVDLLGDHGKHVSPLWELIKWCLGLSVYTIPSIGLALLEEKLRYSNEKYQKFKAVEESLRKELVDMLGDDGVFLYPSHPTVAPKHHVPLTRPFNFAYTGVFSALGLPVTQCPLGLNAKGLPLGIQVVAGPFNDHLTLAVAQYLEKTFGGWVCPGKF
Put plainly: Substrate activity at FAAH2 in human brain S9 fraction assessed as bezafibrate level at 100 uM measured after 15 mins by LC-MS/MS analysis. To be noted: s9, 0.25 h. The data set is classed as ADME, subcellular. In a few lines:
(§4)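 Human brain S9 at 1 mg/mL, with or without […] PF-3845, was prewarmed 5 min at 37 °C. It was incubated 15 min at 37 °C with 100 µM prodrug (final), then quenched with MeCN/DMF containing d₆-sobetirome. Parent acid was measured by LC-MS/MS. FAAH-dependent level = untreated sample (n=3) minus mean PF-3845 samples (n>2).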

A short description of data set [7]: Renal toxicity in C57BL/6 mouse assessed effect on Fasn gene expression in kidney at 9.14 umol/kg, ip administered once daily for 7 days by Trizol reagent based RT-qPCR analysis. The data set is classed as organism-based. To be noted: in vivo, 168 h. A digest of the protocol: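 Male C57BL/6 mice (n=5) were dosed once daily for 7 days i.p. with parent drug at […], equimolar prodrug, or vehicle. The vehicle was 1:1:8 Kolliphor:NMP:water. Target gene expression was compared between groups per tissue by 2-tailed unpaired t test.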

In data set [8] the target is T2, Fatty-acid amide hydrolase 1 (Homo sapiens, UniProt O00519).
T2 sequence (O00519 whole entry): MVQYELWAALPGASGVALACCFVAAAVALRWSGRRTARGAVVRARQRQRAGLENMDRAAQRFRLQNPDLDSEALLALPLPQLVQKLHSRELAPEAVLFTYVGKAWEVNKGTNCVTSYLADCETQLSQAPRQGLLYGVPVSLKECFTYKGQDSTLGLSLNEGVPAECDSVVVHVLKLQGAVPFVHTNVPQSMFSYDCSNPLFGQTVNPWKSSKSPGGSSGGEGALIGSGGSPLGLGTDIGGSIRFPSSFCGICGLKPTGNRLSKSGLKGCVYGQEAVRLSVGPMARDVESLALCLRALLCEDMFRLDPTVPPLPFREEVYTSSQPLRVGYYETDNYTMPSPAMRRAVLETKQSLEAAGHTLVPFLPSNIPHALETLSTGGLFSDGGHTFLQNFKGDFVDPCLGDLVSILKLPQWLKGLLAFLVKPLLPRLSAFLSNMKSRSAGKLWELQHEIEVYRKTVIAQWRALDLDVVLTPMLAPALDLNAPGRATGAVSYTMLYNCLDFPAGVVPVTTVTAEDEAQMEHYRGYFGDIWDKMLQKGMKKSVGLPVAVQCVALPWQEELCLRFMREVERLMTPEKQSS
Put plainly: Substrate activity at FAAH1 in human brain S9 fraction assessed as 2-(3-chloro-4-((3-((7-propyl-3-(trifluoromethyl)-benzo[d]isoxazol-6-yl)oxy)propyl)thio)phenyl)acetic acid level at 100 uM measured after 15 mins by LC-MS/MS analysis. To be noted: s9, 0.25 h. The data set is classed as ADME, subcellular. A digest of the protocol: as §4

Data set [9] can be described thus: AUC (0.5 to 6 hrs) in C57BL/6 mouse serum assessed as 2-(3-chloro-4-((3-((7-propyl-3-(trifluoromethyl)-benzo[d]isoxazol-6-yl)oxy)propyl)thio)phenyl)acetic acid level at 9.14 umol/kg, ip by LC-MS/MS analysis. The class given is ADME, organism-based. More on the design: dose 9.14 umol/kg, time 0.5-6 hr, route intraperitoneal. To be noted: in vivo. In a few lines: as §1

The nature of data set [10]: Brain to serum concentration ratio, Kp of the compound in C57BL/6 mouse assessed as 2-(3-chloro-4-((3-((7-propyl-3-(trifluoromethyl)-benzo[d]isoxazol-6-yl)oxy)propyl)thio)phenyl)acetic acid level at 9.14 umol/kg, ip by LC-MS/MS analysis. The class given is ADME, organism-based. In a few lines: as §3
The nature of data set [11]: AUC (0.5 to 6 hrs) in C57BL/6 mouse brain assessed as 2-(3-chloro-4-((3-((7-propyl-3-(trifluoromethyl)-benzo[d]isoxazol-6-yl)oxy)propyl)thio)phenyl)acetic acid level at 9.14 umol/kg, ip by LC-MS/MS analysis. The data set is classed as ADME, organism-based. Also noted: time upper 6 hr, dose 9.14 umol/kg, time lower 0.5 hr, route intraperitoneal. Conditions: in vivo. In a few lines: as §1

A short description of data set [12]: Prodrug conversion in C57BL/6 mouse brain assessed as 2-(3-chloro-4-((3-((7-propyl-3-(trifluoromethyl)-benzo[d]isoxazol-6-yl)oxy)propyl)thio)phenyl)acetic acid level at 9.14 umol/kg, ip measured after 1 hr in presence of FAAH inhibitor PF-3845 by LC-MS/MS analysis. Conditions: in vivo. The data set is classed as ADME, organism-based. A digest of the protocol:
as §2

For `CNC(=O)C(C)(C)Oc1ccc(CCNC(=O)c2ccc(Cl)cc2)cc1`, the AUC in data set [1] was 26.3 ng·h/g; in [2] it was 470.6 ng·h/g. The Drug metabolism entry was “Metabolite_Notdetected” in [3], “Bld” in data set [4], “Metabolite_Detected” in data set [6] and “Metabolite_Detected” in data set [7]. The Kp in data set [5] came out at 0.06.
For the molecule `CCCc1c(OCCCSc2ccc(CC(=O)NC)cc2Cl)ccc2c(C(F)(F)F)noc12`, the Drug metabolism entry in data set [8] and in data set [12] was “Metabolite_Notdetected” in each case. In addition, the AUC in data set [9] was 276.5 ng·h/g; in [11], 12.64 ng·h/g. The Kp in [10] was 0.05.
